17 compounds from ChEMBL document CHEMBL4715721, “Synthesis and optimization of novel allylated mono-carbonyl analogs of curcumin (MACs) act as potent anti-inflammatory agents against LPS-induced acute lung injury (ALI) in rats” (Eur J Med Chem, 2016) can be followed below.

≈ marks a conversion by molar mass, not a printed value.

In general, inhibition refers to the relative decrease from the control value, in per cent. By logP is commonly meant a log measure of how a compound divides between an organic and an aqueous phase.

Series [1] relates to RAW264.7. Description: Antiinflammatory activity in mouse RAW264.7 cells assessed as decrease in LPS-induced IL-6 secretion at 10 microM incubated for 30 mins followed by LPS stimulation and measured after 24 hrs by ELISA relative to control. Format: functional. To be noted: RAW264.7, 24.5 h, time 1470 min. A digest of the protocol: (§1)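 RAW264.7 cells in DMEM with 10% FBS at 37 °C, 5% CO₂; pretreated with 10 μM for 30 min, then LPS 0.5 μg/mL for 24 h. Medium TNF-α and IL-6 measured by ELISA and normalized to total protein of viable cells; percent inhibition, mean ± SD of three experiments.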
(In general: In an ELISA, binding on a coated surface is turned into a signal by an enzyme label.)

Series [2] can be described thus: Cytotoxicity against human HL7702 cells assessed as cell survival rate at 10 uM incubated for 24 hrs by MTT assay. To be noted: HL7702 (L02) cells, read-out: Activity. Format: cell-based. Summed up:
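HL-7702 human normal hepatic cells exposed to 10 μM compound for 24 h; viability measured by MTT assay and given as survival rate, mean ± SD of three experiments.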

Series [3] relates to RAW264.7. Description: (§2) Cytotoxicity against mouse RAW264.7 cells assessed as cell survival rate at 10 uM. Format: cell-based. To be noted: raw264.7, 10 µM.
The nature of series [4]: as §2. The series is classed as cell-based. Particulars: RAW264.7 cells, read-out: Activity.
The subject of series [5] is RAW264.7. The series can be described thus: Antiinflammatory activity in mouse RAW264.7 cells assessed as decrease in LPS-induced TNF-alpha secretion at 10 microM incubated for 30 mins followed by LPS stimulation and measured after 24 hrs by ELISA relative to control. The series is classed as functional. Particulars: RAW264.7, 24.5 h, time 1470 min. A digest of the protocol:
as §1

The subject of series [6] is RAW264.7. The series can be described thus: Antiinflammatory activity in mouse RAW264.7 cells assessed as decrease in LPS-induced IL-6 secretion incubated for 30 mins followed by LPS stimulation and measured after 24 hrs by ELISA. The series is classed as functional, cell-based. To be noted: dose 1-10 µM, time 1470.0 min. A digest of the protocol:
(§3)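 RAW264.7 cells seeded at 4.0×10^5/plate overnight; pretreated at 1, 2.5, 5 or 10 μM for 30 min, then with or without LPS 0.5 μg/mL for 24 h. Medium IL-6 and TNF-α measured by ELISA and normalized to total protein; percent of LPS control, mean ± SEM of three independent experiments.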

The test system of series [7] is RAW264.7. Description: Antiinflammatory activity in mouse RAW264.7 cells assessed as decrease in LPS-induced TNF-alpha secretion incubated for 30 mins followed by LPS stimulation and measured after 24 hrs by ELISA. To be noted: dose 1-10 µM, time 1470.0 min. Format: functional, cell-based. Summed up: as §3
A short description of series [8]: Chemical stability of compound in PBS buffer containing 5% DMSO at pH 7.4 measured every 5 mins for 25 mins by UV-Vis absorption spectral analysis. The series is classed as physicochemical. To be noted: pH 7.4, 25 min. Summed up: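 Compound diluted from 1 mM stock in phosphate buffer pH 7.4 containing 5% DMSO; UV-visible spectra recorded from 250 to 600 nm at 25 °C in a 1 cm quartz cuvette, every 5 min for 25 min.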

Series [9] can be described thus: Octanol-water partition coefficient, logP of compound. Format: physicochemical.
Series [10] can be described thus: Aqueous kinetic solubility of compound at pH 7.4. To be noted: read-out: Kinetic_solubility. Format: physicochemical.

`C=CCc1cc(/C=C2\CN(CCC)C/C(=C\c3ccc(O)c(CC=C)c3)C2=O)ccc1O`: the inhibition at 10 µM in the series with RAW264.7 [1] was found to be 76.1%. The viability at 24 h, 10 µM in series [2] was found to be 75.2%. Also, the Activity result in the series on RAW264.7 [3] is on record as “Non-Toxic”.
The like results for `C=CCc1cc(/C=C2\CN(C(=O)c3ccc(C)cc3)C/C(=C\c3ccc(O)c(CC=C)c3)C2=O)ccc1O` were, in that order, 81.5%, 70.1% and “Non-Toxic”.
In the case of `C=CCc1cc(/C=C2\CN(C(=O)c3ccc(Cl)cc3)C/C(=C\c3ccc(O)c(CC=C)c3)C2=O)ccc1O`, in the series with RAW264.7 [1], the inhibition at 10 µM is 89.2%. Moreover, the viability at 24 h, 10 µM in [2] came to 66.2%. For the same compound, the viability at 10 µM in [4] is less than 70%.
`C=CCc1cc(/C=C2\CN(C(=O)c3ccc(F)cc3)C/C(=C\c3ccc(O)c(CC=C)c3)C2=O)ccc1O`: the inhibition at 10 µM with RAW264.7 [1] is 86.8%. Moreover, the viability at 24 h, 10 µM in [2] is 78%. In addition, in the series with RAW264.7 [3], the Activity result is listed as “Non-Toxic”.
With `C=CCc1cc(/C=C2\CN(C)C/C(=C\c3ccc(O)c(CC=C)c3)C2=O)ccc1O`, the inhibition at 10 µM with RAW264.7 [1] turned out to be 57.1%. Further, the viability at 24 h, 10 µM in series [2] is 80.3%. The Activity entry in the series with RAW264.7 [3] is “Non-Toxic”.
Consider `C=CCc1cc(/C=C2\CN(C3CC3)C/C(=C\c3ccc(O)c(CC=C)c3)C2=O)ccc1O`, for which the inhibition at 10 µM in the series with RAW264.7 [1] is 77.5%; in the series on RAW264.7 [5], 39.5%. Moreover, in series [2], the viability at 24 h, 10 µM was found to be 76.2%. For the same compound, the inhibition result in the series on RAW264.7 [6] and in the series with RAW264.7 [7] was “Dose-dependent effect” in each case. Further, the Stabilty result in series [8] is on record as “Stable”. For the same compound, the Activity result with RAW264.7 [3] is “Non-Toxic”.
For `C=CCc1cc(/C=C2\CN(C(C)C)C/C(=C\c3ccc(O)c(CC=C)c3)C2=O)ccc1O`, the inhibition at 10 µM in the series with RAW264.7 [1] came out at 71.6%. Further, in series [2], the viability at 24 h, 10 µM amounted to 85.1%. Also, the Activity entry with RAW264.7 [3] was “Non-Toxic”.
On the same counts, the results for `C=CCc1cc(/C=C2\CNC/C(=C\c3ccc(O)c(CC=C)c3)C2=O)ccc1O` are 44.4%, 77.9% and “Non-Toxic”.
Regarding `C=CCc1cc(/C=C2\CN(C3CC3)C/C(=C\c3ccc(N(C)C)cc3)C2=O)ccc1O`, the inhibition at 10 µM in the series with RAW264.7 [1] was 74.4%; in the series on RAW264.7 [5] it was 35%. Also, in series [2], the viability at 24 h, 10 µM was determined as 89.4%. Besides, the logP in series [9] came to 3.5. The solubility kinetic in [10] came out at 17.1 mg/mL (≈ 41.2 mM).
With `C=CCc1cc(/C=C2\CN(CC)C/C(=C\c3ccc(O)c(CC=C)c3)C2=O)ccc1O`, the inhibition at 10 µM in the series with RAW264.7 [1] stood at 67.6%. Further, the viability at 24 h, 10 µM in series [2] was 79.6%. The Activity entry in the series on RAW264.7 [3] is reported as “Non-Toxic”.
As for `C=CCc1cc(/C=C/C(=O)/C=C/c2ccc(O)c(CC=C)c2)ccc1O`, the results for the inhibition at 10 µM with RAW264.7 [1] and in the series on RAW264.7 [5] were 59.6% and 7.15%, respectively. In [2], the viability at 24 h, 10 µM came to 73.3%. Also, the Stabilty entry in [8] is recorded as “Stable”. Besides, the Activity entry in the series on RAW264.7 [3] was “Non-Toxic”.
As to `C=CCc1cc(/C=C2\CN(C3CC3)C/C(=C\c3ccc(N4CCOCC4)cc3)C2=O)ccc1O`, the inhibition at 10 µM with RAW264.7 [1] is 59.8%; in the series with RAW264.7 [5], 8.19%. The viability at 24 h, 10 µM in [2] is 94.3%. In [9], this compound returned a logP of 3.21. The solubility kinetic in series [10] turned out to be 19.4 mg/mL (≈ 42.5 mM).
Consider `C=CCc1cc(/C=C2\CN(S(=O)(=O)c3ccccc3)C/C(=C\c3ccc(O)c(CC=C)c3)C2=O)ccc1O`, for which the inhibition at 10 µM in the series with RAW264.7 [1] amounted to 24.8%. The viability at 24 h, 10 µM in [2] was found to be 63.4%. Besides, the viability at 10 µM in series [4] is less than 70%.
As for `C=CCc1cc(/C=C2\CN(C3CC3)C/C(=C\c3ccc(N(CC)CC)cc3)C2=O)ccc1O`, the inhibition at 10 µM in the series on RAW264.7 [1] worked out at 71.9%; in the series with RAW264.7 [5], 32.1%. Besides, the viability at 24 h, 10 µM in series [2] is 94%. In series [9], this compound came in with a logP of 4.08.
In the case of `C=CCc1cc(/C=C2\CN(Cc3ccccc3)C/C(=C\c3ccc(O)c(CC=C)c3)C2=O)ccc1O`, the inhibition at 10 µM in the series on RAW264.7 [1] worked out at 45.8%. Moreover, the viability at 24 h, 10 µM in [2] is 62.1%. Moreover, the viability at 10 µM in [4] is less than 70%.
With `C=CCc1cc(/C=C2\CN(C3CC3)C/C(=C\c3ccc(N4CCCC4)cc3)C2=O)ccc1O`, the inhibition at 10 µM in the series on RAW264.7 [1] was found to be 49.9%; in the series on RAW264.7 [5] it was 17.6%. For the same compound, the viability at 24 h, 10 µM in series [2] was determined as 95.5%. The logP in series [9] is 4.33.
In the case of `C=CCc1cc(/C=C2\CN(C(=O)c3c(Cl)cccc3Cl)C/C(=C\c3ccc(O)c(CC=C)c3)C2=O)ccc1O`, the inhibition at 10 µM with RAW264.7 [1] was found to be 79.6%. The viability at 24 h, 10 µM in [2] stood at 79.6%. Moreover, in the series on RAW264.7 [3], the Activity result is “Non-Toxic”.
